# Sampled rows, rich in hits. Any-hit rate of the full collection: about 2.4%.
# DNA FID counter = displaces DNA intercalator in HCV helicase counter-screen; inhibition, % at 7.9 µM; AID 1845; actives 0.17% (n = 290,000); DNA fluorescent intercalator displacement, fluorescence; in the data active = inhibition above about 37%;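 also: 0% = vehicle and 100% = reference compound; higher means more ethidium bromide displaced from hairpin DNA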
# ANO1 block = mouse TMEM16A channel inhibition, primary screen. HEK293 TMEM16A/YFP iodide influx fluorescence, ionomycin. normalized B-score (activity score, 25-100; higher = stronger inhibition) at 10 µM. actives 1.2% (n = 310,000);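 active = ratio plate-corrected score three or more library SD toward inhibition, starting fluorescence score within five deviations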;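 also: score derived from kinetic fluorescence span divided by baseline fluorescence per well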
# ANO1 activ = mouse TMEM16A channel activation, primary screen | Q8BHY3 | HEK293 TMEM16A/YFP-H148Q/I152L, iodide quench fluorescence; stronger effect = lower value | B-score at 10 µM | actives 0.3% (n = 340,000);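 active = fluorescence-ratio B-score plate-corrected deviation score at least 3 library SD below zero, with starting fluorescence score within 5 deviations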;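 also: channel opened by trigger with iodide after compound preincubation; score built on the fluorescence ratio of max minus min over baseline; more negative score means more quench and so TMEM16A activation or potentiation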
# Apaf1 inhib = blocks human Apaf-1 apoptosome activity; reconstituted apoptosome caspase-3 activity, DEVD-Rh110 fluorescence; AID 489030; O14727; inhibition, % at 20 µM; actives 0.71% (n = 330,000); active = inhibition of at least 40% at 20 µM;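 also: plate controls were DMSO wells for no effect and DEVD-CHO caspase inhibitor wells for full effect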
#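 Material: reconstituted apoptosome with Apaf-1, cytochrome c, caspase-9, procaspase-3, dATP; medium: pH 7.5 Hepes buffer with CHAPS, BSA, DTT; also added: cytochrome c and DEVD-Rh110 substrate; timing: 30 min plus 50 min, RT; signal: Rh110 fluorescence intensity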
# UBC13 inh = inhibitors of human UBC13 polyubiquitin chain formation; P61088; TR-FRET; inhibition, % at 20 µM; actives 0.47% (n = 330,000); AID 485273; in the data active = inhibition above about 45%, passing the limit was not always enough
# Target sequence (P61088 whole entry, looked up): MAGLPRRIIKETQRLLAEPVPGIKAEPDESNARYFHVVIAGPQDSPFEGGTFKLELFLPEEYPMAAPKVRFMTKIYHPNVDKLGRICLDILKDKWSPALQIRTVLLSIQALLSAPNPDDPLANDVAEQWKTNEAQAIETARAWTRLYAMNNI
# Casp3 counter = caspase-3 inhibition (UBC13 counter-screen). Recombinant caspase-3, Caspase-Glo 3/7 luminescence, 60 min. shares compounds with UBC13 inh. inhibition, % at 20 µM. actives 4% (n = 1,400);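 active = mean inhibition across replicates above about 26%, limit read from the data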;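 also: plate controls were DMSO with caspase-3 for no effect and DMSO wells lacking enzyme for full effect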
# Target sequence (P42574 whole entry, looked up): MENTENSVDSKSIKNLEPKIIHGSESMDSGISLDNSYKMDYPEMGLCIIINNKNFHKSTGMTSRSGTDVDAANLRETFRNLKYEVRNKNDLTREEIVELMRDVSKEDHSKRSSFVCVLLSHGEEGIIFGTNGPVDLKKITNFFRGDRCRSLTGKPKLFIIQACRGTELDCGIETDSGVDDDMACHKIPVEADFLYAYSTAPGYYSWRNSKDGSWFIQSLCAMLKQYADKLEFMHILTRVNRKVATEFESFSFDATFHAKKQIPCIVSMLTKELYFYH
# UBC13 conf = confirmation of human UBC13 polyubiquitin inhibitors; shares compounds with UBC13 inh; UBC13 polyubiquitination, TR-FRET, biochemical; inhibition, % at 10 µM; actives 68% (n = 1,400); in the data active = inhibition above about 45%
# Apaf-1 inh conf2 = Apaf-1 inhibition, single-dose confirmed | AID 504614 | reconstituted apoptosome, caspase-3 DEVD-Rh110 fluorescence | actives 25% (n = 1,800) | inhibition, % at 20 µM | shares compounds with Apaf1 inhib;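 active = mean inhibition of at least 40% at 20 µM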;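 also: plate controls were DMSO wells for no effect and DEVD-CHO caspase inhibitor control wells for full effect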
# Rh110 interf inh = interferes with Rh110 fluorescence, flagging false Apaf-1 inhibitors; shares compounds with Apaf1 inhib; Rh110 fluorescence interference, quenched caspase reaction; activation (fluorescence interference), % at 20 µM; 1,800 tested, under 10 active; AID 504615;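 active = signal rise of 40% or more at 20 µM, treated as a fluorescence artifact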
# Apaf1 inh interf = counter-screen for Apaf-1 inhibitors: fluorescence interference, dose response; shares compounds with Apaf1 inhib; fluorescence interference counterscreen, Apaf-1 assay format; IC50, µM; 460 tested, under 10 active; AID 588538; call rule not given here
# Active calls of the source: *; i = inactive; ? = inconclusive; nt = not tested or not shown.
SMILES,DNA FID counter,ANO1 block,ANO1 activ,Apaf1 inhib,UBC13 inh,Casp3 counter,UBC13 conf,Apaf-1 inh conf2,Rh110 interf inh,others
O=C(/C=C/c1ccc2c(c1)OCO2)c1ccc(F)cc1,-5,i,i,13,5,nt,nt,nt,nt,
O=C(/C=C/c1ccccc1)NCCSCc1ccc(Cl)cc1,-5,i,i,-2,7,nt,nt,nt,nt,
Cc1ccc2c(c1)c1c(n2CC(O)CNC2CCCCC2)CCCC1 (stereo not drawn),29,i,i,34,61*,2,30,nt,nt,
CCN1CCN(Cc2ccc(NC(=O)c3cc(NC(=O)C(=O)c4c[nH]c5ccccc45)cc(OC)c3)cc2C(F)(F)F)CC1,nt,i,i,41*,55*,-4,76*,24,1,
COc1ccc(NC(=O)Cc2coc3cc(C)ccc23)cn1,-11,i,i,-4,-3,nt,nt,nt,nt,
CC(C)c1ccc(NC(=O)C[n+]2ccn(C3=C([O-])c4ccccc4C3=O)c2)cc1,10,i,i,24,56*,-4,47*,nt,nt,
CN(C)CCCNC(=S)N(CCCN(C)C)Cc1cc2cc3c(cc2[nH]c1=O)OCO3,17,i,i,nt,nt,nt,nt,nt,nt,
CC1CCCCN1CCCNC(=O)C1CCN(c2nnc(-n3cccc3)s2)CC1 (stereo not drawn),0,i,i,22,21,nt,nt,nt,nt,
O=C(CN(Cc1ccccc1Cl)C(=O)c1ccc(CN2CCOCC2)o1)NCC1CCCO1 (stereo not drawn),-16,i,i,1,3,nt,nt,nt,nt,
O=C(CCCCn1c(=O)[nH]c2ccccc2c1=O)NC1CCN(Cc2ccccc2)CC1,-1,i,i,7,28,nt,nt,nt,nt,
COc1ccc(CN(C)C(=O)Cn2ccc(NC(=O)OCc3ccccc3)nc2=O)cc1OC,nt,nt,i,-2,-20,nt,nt,nt,nt,
CCN(CC)CCOC(=O)c1ccc(N/C=C(/C#N)c2nc(-c3ccc4c(c3)OCO4)cs2)cc1,17,i,i,60*,108*,1,132*,63*,4,Apaf1 inh interf=>100
NC1=NC[C@H](c2ccccc2)N1CCc1cc(C(F)(F)F)cc(C(F)(F)F)c1,nt,i,i,54*,80*,-2,53*,30,8,
COc1ccc2ccccc2c1C1CC(=O)N2CN(Cc3ccco3)CSC2=C1C#N (stereo not drawn),-44,i,i,52*,-6,nt,nt,32,8,
COc1ccc(-n2nc(C(=O)NCc3cc(OC)ccc3OC)c3c4ccccc4n(C)c3c2=O)cc1,-2,i,i,-11,47*,2,?,nt,nt,
O=C(CCc1nc2ccccc2c(=O)[nH]1)Nc1ccc(F)cc1,-4,i,i,-4,8,nt,nt,nt,nt,
COc1cc(OC)cc(-c2sc3ccc(OC)cc3c2C#CC2(N)CCCCC2)c1,nt,nt,i,67*,84*,3,77*,23,2,
CSc1ccc(-c2nc(CSCC(=O)NC3CC3)c(C)o2)cc1,-31,i,i,5,-11,nt,nt,nt,nt,
Cc1cc(C)cc(NC(=S)N(CCN2CCCCC2)Cc2ccco2)c1,2,i,i,1,0,nt,nt,nt,nt,
O=C(O)CNc1ccccc1C(=O)O,0,i,i,-18,25,nt,nt,nt,nt,
O=C(N/C(=C\c1cccc([N+](=O)[O-])c1)C(=O)N1CCOCC1)c1cccc(Br)c1,-19,i,i,-2,-2,nt,nt,nt,nt,
COc1ccc(-c2sc3cc4c(cc3c2C#CC2(N)CCCCC2)OCO4)cc1,nt,nt,i,72*,85*,2,89*,35,8,
COc1ccc(-c2sc3ccccc3c2-c2ccc(OCCN(C)C)cc2)cc1,nt,nt,i,77*,87*,-10,81*,nt,nt,
CCOC(=O)c1ccc(NC(=O)c2nc[nH]c2C(=O)NCCCCCNC(=O)OC(C)(C)C)cc1,nt,i,i,35,45*,-2,22,nt,nt,
COc1cc2sc(-c3ccccc3OC)c(-c3ccc(OCCN4CCCCC4)cc3)c2cc1OC,nt,nt,i,66*,76*,-1,74*,25,12,
SMILES,DNA FID counter,ANO1 block,ANO1 activ,Apaf1 inhib,UBC13 inh,Casp3 counter,UBC13 conf,Apaf-1 inh conf2,Rh110 interf inh,others
O=C(CCN1CCN(c2ccccc2)CC1)N/N=C/c1ccc([N+](=O)[O-])o1,-5,i,i,10,-13,nt,nt,nt,nt,
CCOC(=O)c1cnn(-c2cc(C)cc(C)c2)c1N,-7,i,i,-9,-1,nt,nt,nt,nt,
CCCN(CCC)C(=O)Nc1cc(Cl)ccc1OC,-21,i,i,-8,2,nt,nt,nt,nt,
O=C(c1ccc(OCCN2CCCCC2)cc1)c1c(-c2ccc(O)cc2)sc2cc(O)ccc12,nt,i,i,47*,92*,4,102*,8,-5,
COc1ccc(NS(=O)(=O)c2cc(C(=O)N3CCC3)ccc2C)cc1,nt,nt,i,48*,71*,3,77*,13,4,
O=C(/C=C\c1ccccc1OC(=O)c1ccccc1F)c1cc2ccccc2o1,4,i,i,3,7,nt,nt,nt,nt,
COc1ccccc1-c1sc2cc3c(cc2c1-c1ccc(OCCN2CCCCC2)cc1)OCO3,nt,nt,i,59*,77*,0,69*,9,1,
Cc1ccc(-n2[nH]c(C)c(/C=N/NC(=O)c3ccc(O)cc3O)c2=O)cc1,-9,i,i,11,-31,nt,nt,nt,nt,
CC[C@@H](C)[C@@H]1CN([C@@H](C)CN2CCC[C@H]2CN2C(N)=NC[C@@H]2Cc2ccccc2)C(=N)N1CCc1ccc(Cl)c(Cl)c1,nt,nt,i,71*,76*,2,70*,6,6,
CCOC(=O)CCC(=O)Nc1ccc([N+](=O)[O-])cc1C,6,i,i,8,1,nt,nt,nt,nt,
CCN(CC)CCn1c(=N)n(CC(O)COc2cccc(C)c2)c2ccccc21 (stereo not drawn),33,i,i,25,16,nt,nt,nt,nt,
COc1cc2[nH]c(=S)nc(Nc3ccc(NC(C)=O)cc3)c2cc1OC,-3,i,i,-11,46*,4,48*,nt,nt,
